We go through two compounds from ChEMBL document CHEMBL4411269, “Required Immunoproteasome Subunit Inhibition Profile for Anti-Inflammatory Efficacy and Clinical Candidate KZR-616 ((2 S,3 R)- N-(( S)-3-(Cyclopent-1-en-1-yl)-1-(( R)-2-methyloxiran-2-yl)-1-oxopropan-2-yl)-3-hydroxy-3-(4-methoxyphenyl)-2-(( S)-2-(2-morpholinoacetamido)propanamido)propenamide)” (J Med Chem, 2018).

Structures are written as SMILES. Active and inactive are the calls of the source. The calls are words filed in the database; no cut-off is given here. Some results are limits rather than exact numbers.

Data set [1] deals with T1, Proteasome subunit beta type-8 (Homo sapiens) (UniProt P28062).
T1 sequence (whole entry): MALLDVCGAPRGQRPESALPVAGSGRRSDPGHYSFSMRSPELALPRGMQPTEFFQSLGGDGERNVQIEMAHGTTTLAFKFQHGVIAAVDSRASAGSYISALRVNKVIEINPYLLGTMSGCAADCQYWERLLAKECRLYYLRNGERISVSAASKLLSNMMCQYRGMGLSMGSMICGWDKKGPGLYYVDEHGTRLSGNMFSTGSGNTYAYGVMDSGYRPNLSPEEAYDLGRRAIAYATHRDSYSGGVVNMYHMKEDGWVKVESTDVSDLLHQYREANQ
Description: Inhibition of LMP7 in human PBMC at 250 nM by ELISA. The procedure, abridged: (§1)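 Cryopreserved healthy-donor human PBMC in RPMI 1640 with 5% heat-inactivated FBS, exposed to compound (0.1% DMSO final) for 1 h at 37 °C, 5% CO2, then washed. Subunit-specific active-site occupancy read by ProCISE: biotinylated active-site probe binding, denaturation, streptavidin capture, subunit-specific antibody and HRP chemiluminescence. Signal normalized to protein and expressed relative to DMSO controls.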
For orientation: An ELISA detects its analyte on a solid surface through an enzyme-linked reagent.

Data set [2] deals with PBMC. The data set can be described thus: Cytotoxicity in human PBMC assessed as reduction in cell viability at 125 nM relative to control. The note with it: 0.125 µM. It is filed as cell-based.
The nature of data set [3]: Clearance in Balb/c mouse at 2 mg/kg, iv. Type of data set: ADME, organism-based. The conditions noted are these: in vivo. In a few lines:
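Female BALB/c mice aged 7−8 weeks, given 2 mg/kg iv in 25% PEG300/WFI. Cardiac blood taken at 2, 5, 10, 20, 30, 60 and 120 min postdose into sodium heparin and processed to plasma (n = 3/time point). Proteins precipitated with acetonitrile; drug measured by LC−MS/MS. Noncompartmental analysis of mean concentrations at nominal times and target doses.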

Data set [4] concerns PBMC. Description: Antiinflammatory activity in human PBMC assessed as reduction in LPS-stimulated p40 subunit of […] expression at 125 nM preincubated for 1 hr followed by LPS stimulation measured after 24 hrs by ELISA. Type of data set: functional, cell-based. The procedure, abridged:
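Cryopreserved healthy-donor PBMC in RPMI 1640 with 5% heat-inactivated FBS, 250 000 cells/well. Compound (0.1% DMSO final) for 1 h at 37 °C, 5% CO2, then 4 washes with medium. Stimulated with 1 μg/mL LPS for 24 h; supernatant TNFα, IL-6 and IL-12/23p40 by electrochemiluminescent immunoassay. Mean level relative to DMSO controls, n = 6.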

For data set [5], the system named is Mus musculus. Description: In vivo inhibition of LMP7 in Balb/c mouse splenocytes at 20 mg/kg, iv followed by dosing repeat on day 6, 8, 11, 13 and 15 and co-treated with 5 mg/kg, iv KZR-504 and measured on 1 hr post last dose. It is filed as functional, organism-based. The procedure, abridged: (§2)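 BALB/c mice dosed iv bolus in 10% sulfobutyl ether−β-cyclodextrin/10 mM sodium citrate pH 3.5; tissues taken 1 h after administration. Splenocytes strained and red cells lysed; kidney frozen, then bead-homogenized. Hypotonic lysate (20 mM Tris pH 8, 5 mM EDTA) at 1 mg/mL (spleen) or 5 mg/mL (kidney) run in the ProCISE active-site ELISA. Background-subtracted, protein-normalized activity relative to vehicle animals; n = 3.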

Data set [6] is described as follows: Toxicity in Balb/c mouse assessed as effect on cage-side observations at 20 mg/kg, iv followed by dosing repeat on day 6, 8, 11, 13 and 15 and measured until day 18. It is filed as organism-based. The note with it: in vivo.
Data set [7] concerns PBMC. The data set can be described thus: Antiinflammatory activity in human PBMC assessed as reduction in anti-CD3/CD28 antibody-stimulated IFN-gamma expression at 125 nM preincubated for 1 hr followed by anti-CD3/CD28 antibody stimulation measured after 24 hrs in presence of KZR-504 by ELISA. It is filed as functional, cell-based. In a few lines:
(§3)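 Healthy-donor PBMC, thawed from cryopreservation, 250 000 cells/well in RPMI 1640/5% FBS. Pretreated 1 h at 37 °C with compound alone or combined (0.1% DMSO final), washed 4 times, then stimulated 24 h with anti-CD3 and anti-CD28 antibodies. TNFα and IFNγ in supernatants by electrochemiluminescent ELISA; expressed relative to DMSO-treated controls (n = 6).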

The subject of data set [8] is PBMC. Description: Antiinflammatory activity in human PBMC assessed as reduction in anti-CD3/CD28 antibody-stimulated TNF-alpha expression at 125 nM preincubated for 1 hr followed by anti-CD3/CD28 antibody stimulation measured after 24 hrs by ELISA. Type of data set: functional, cell-based. The procedure, abridged:
as §3

For data set [9], the system named is Mus musculus. The data set can be described thus: In vivo inhibition of LMP7 in Balb/c mouse splenocytes at 20 mg/kg, iv followed by dosing repeat on day 6, 8, 11, 13 and 15 and measured on 1 hr post last dose. It is filed as functional, organism-based. The procedure, abridged: as §2
Data set [10] addresses T2, Proteasome subunit beta type-10 (Homo sapiens) (UniProt P40306).
T2 sequence (whole entry): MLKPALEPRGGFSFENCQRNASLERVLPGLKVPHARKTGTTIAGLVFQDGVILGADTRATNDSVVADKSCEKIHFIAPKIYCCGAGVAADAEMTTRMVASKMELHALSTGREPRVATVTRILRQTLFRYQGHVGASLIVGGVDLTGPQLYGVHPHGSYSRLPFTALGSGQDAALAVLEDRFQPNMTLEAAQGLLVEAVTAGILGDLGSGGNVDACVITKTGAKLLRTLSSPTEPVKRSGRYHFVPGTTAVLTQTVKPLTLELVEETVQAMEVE
Description: Inhibition of MECL1 in human PBMC at 125 nM by ELISA. The procedure, abridged:
as §1

The target in data set [11] is T2, Proteasome subunit beta type-10 (Homo sapiens). Description: Inhibition of MECL1 in human PBMC at 125 nM in presence of KZR-504 by ELISA. The procedure, abridged: as §1
Data set [12] deals with Mus musculus. Description: Antiarthritic activity in type 2 collagen antibody/LPS induced Balb/c mouse assessed as reduction in disease burden at 20 mg/kg, iv followed by dosing repeat on day 6, 8, 11, 13 and 15 and co-treated with 5 mg/kg, iv KZR-504 and measured until day 18. It is filed as functional, organism-based. The procedure, abridged:
(§4)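 CAIA in 7−8 week old female BALB/c mice on breeder chow. Induced with 1.75 mg of a 5-antibody anti-type II collagen cocktail iv on day 0, then 25 μg LPS ip on day 3. Dosed as single iv boluses in 10% (w/v) sulfobutyl ether−β-cyclodextrin/10 mM sodium citrate (pH 3.5); vehicle-treated group included.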

The test system of data set [13] is Mus musculus. Description: In vivo inhibition of proteosome beta 5 in Balb/c mouse kidney at 20 mg/kg, iv followed by dosing repeat on day 6, 8, 11, 13 and 15 and measured on 1 hr post last dose. It is filed as functional, organism-based. The procedure, abridged:
as §2

The target of data set [14] is T1, Proteasome subunit beta type-8 (Homo sapiens). The data set can be described thus: Inhibition of LMP7 in human PBMC at 125 nM by ELISA. The procedure, abridged: as §1
Data set [15] concerns Mus musculus. Description: In vivo inhibition of LMP2 in Balb/c mouse splenocytes at 20 mg/kg, iv followed by dosing repeat on day 6, 8, 11, 13 and 15 and co-treated with 5 mg/kg, iv KZR-504 and measured on 1 hr post last dose. Type of data set: functional, organism-based. The procedure, abridged: as §2
For data set [16], the system named is Mus musculus. Description: Antiarthritic activity in type 2 collagen antibody/LPS induced Balb/c mouse assessed as reduction in disease burden at 20 mg/kg, iv followed by dosing repeat on day 6, 8, 11, 13 and 15 and measured until day 18. It is filed as functional, organism-based. In a few lines: as §4
The target of data set [17] is T1, Proteasome subunit beta type-8 (Homo sapiens). Description: Inhibition of LMP7 in human PBMC at 125 nM in presence of KZR-504 by ELISA. In a few lines:
as §1

With `Cc1ccc(CC[C@H](NC(=O)[C@H](Cc2ccccc2)NC(=O)[C@H](CC(C)C)NC(=O)CN2CCCCCC2)C(=O)[C@@]2(C)CO2)cc1`, the inhibition result in data set [1] is “Active”.

A word on the clearance: it is the volume of plasma or blood freed of the substance per unit of time. High values mean efficient removal, low ones inefficient removal. Consider `COc1ccc(C[C@H](NC(=O)[C@@H](C)NC(=O)[C@H]2CC[C@H](O)CC2)C(=O)N[C@@H](CC2=CCCC2)C(=O)[C@@]2(C)CO2)cc1`, for which the Activity in data set [2] is 30%; in data set [6], “Non-Toxic”. The clearance in data set [3] is > 73 mL/min/kg. Moreover, the outcome in data set [4], in data set [7], in data set [8] and in [12] was Active. For the same compound, the inhibition entry in [5], in data set [9], in [10], in data set [11], in data set [13] and in data set [14] was “Active” throughout. Moreover, the inhibition result in data set [15] and in data set [17] was “Active” throughout. For the same compound, the outcome in data set [16] was inactive.
